From PubChem BioAssay
Only a selection was taken, and hits are over-represented in it overall.
GAA850 FXN act: FXN promoter activators, primary screen, cell-based, luciferase luminescence, HEK293 lucGAA850; HEK293 lucGAA850 FXN promoter luciferase reporter, 24 h; percent of 10 µM SAHA response; activation, % at 6 µM; AID 540364, 2011; 360,000 tested, 0.56% active;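 active means activation above the average of all compounds screened plus 3 SD, cutoff fixed separately per campaign, cut at about 7.5% in these data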
CHOP UPR activ: activators of apoptotic CHOP UPR arm, primary screen, cell-based, CHO-CHOP luciferase reporter, luminescence, uHTS. AID 449763, 2010. UPR activation; percent of tunicamycin response over DMSO baseline. activation, % at 10 µM. 330,000 tested, 0.34% active;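 active means at 10 µM dose, activation of 40% or more, normalized to positive control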
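System: CHO-CHOP luciferase reporter cell line; amount: 500 cells/well; buffer or medium: F12 medium containing 10% fetal bovine serum; incubation: 6 h compound exposure at 37 °C after overnight seeding; measured by: luciferase luminescence after 10 min with Steady-Glo reagent; evaluation: % reporter activation, DMSO baseline versus tunicamycin full activation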
XBP1 UPR activ: activators of adaptive XBP1 UPR arm, primary screen, cell-based, CHO-XBP1 luciferase reporter, luminescence, uHTS. IRE1-XBP1 UPR activation; percent of tunicamycin response, DMSO as zero. activation, % at 20 µM. 330,000 tested, 0.33% active. AID 463104, 2010;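 active means versus positive control, 20 µM dose yields 30% or more activation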
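Material: CHO-XBP1 cells stably carrying IRE1-XBP1-driven luciferase reporter | Medium: F12 with 10% serum | Compound dosing: 20 µM single concentration, DMSO 1% | Incubation: Overnight seeding at 37 °C, 6 h compound treatment at 37 °C | Detection: Steady-Glo luminescence read | Read-out basis: % activation of reporter signal versus tunicamycin and DMSO controls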
CHOP inhibitor: inhibitors of CHOP promoter induction, primary screen, cell-based, unfolded protein response, luciferase reporter | CHO-K1 CHOP-promoter luciferase, tunicamycin-induced, 15-18 h | inhibition, % at 10 µM | 220,000 tested, 3.8% active | AID 2732, 2010;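 active means compounds that reduced the stress-induced luciferase reporter signal by more than about 70% of percent inhibition, limit read from the data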
Large screens that a line does not name were inactive.

COC(=O)C1=C(C)N(C)C(C)=C(C(=O)OC)C1c1ccc(Cl)cc1	CHOP inhibitor 72
O=C(Nc1ccon1)c1ccc(OC2CCCC2)cc1	CHOP inhibitor 78
O=C(Nc1ccc2c(c1)OCO2)c1nn(-c2ccccc2)c(=O)c2ccccc12	none
CC(=O)O[C@H]1CC2(C)[C@@H](C[C@@H](O)[C@H]3[C@@]4(C)CC[C@@H](O)[C@@H](C)[C@@H]4CC[C@@]32C)C1=C(CCC=C(C)C)C(=O)O (some centres undefined)	none (no result: GAA850 FXN act, CHOP UPR activ, XBP1 UPR activ)
CCCNC(=O)C1(C)CCCN(CC(=O)c2ccc3c(c2)OCCO3)C1 (centres undefined)	none (no result: CHOP UPR activ, XBP1 UPR activ, CHOP inhibitor)
CCOC(=O)c1sc(Nc2cccc(Cl)c2)nc1C	none
O=c1oc2cc(O)ccc2cc1-c1nc2c(s1)CCc1ccccc1-2	CHOP inhibitor 82.8 (no result: CHOP UPR activ, XBP1 UPR activ)
CN1CCN(C(=O)/C(=C\c2ccccc2)c2ccccc2)CC1	none
CCOC(=O)c1[nH]c2ccccc2c1N=CN(C)C	none (no result: CHOP inhibitor)
CS(=O)(=O)N(CC(=O)N1CCN(c2ccccc2F)CC1)C1CCCCC1	none
Cc1ccc(S(=O)(=O)c2c(C)nn(C(C)(C)C)c2OC(=O)c2cccs2)cc1	CHOP inhibitor 71.5
COc1ccc(Cl)cc1C1=NOC2(CCC2)C(=O)N1Cc1cccc(C#N)c1	none (no result: CHOP UPR activ, XBP1 UPR activ, CHOP inhibitor)
C=CCn1c(SCc2nc3cc(C(=O)OC)ccc3c(=O)[nH]2)nc2sc(CC)cc2c1=O	CHOP inhibitor 72
Cc1ccc(N/C=C/C(=O)C(C)(C)C)c(O)c1	CHOP inhibitor 85.6
CCOC(=O)c1c(NC(=O)c2cccs2)sc(C)c1CC	none
CCOC(=O)C1CCCN(C(=O)c2oc3ccccc3c2C)CC1 (centres undefined)	none (no result: CHOP UPR activ, XBP1 UPR activ, CHOP inhibitor)
Cc1ccc(S(=O)(=O)N(C)C[C@H]2Oc3ncc(-c4ccccc4)cc3C(=O)N([C@@H](C)CO)C[C@@H]2C)cc1	none (no result: CHOP UPR activ, XBP1 UPR activ, CHOP inhibitor)
CCn1c(/N=C/c2c[nH]c3ccccc23)nc2ccccc21	none
COc1ccccc1-c1cnc(C(O)c2ccc(F)c(F)c2)[nH]1 (centres undefined)	none (no result: CHOP UPR activ, XBP1 UPR activ, CHOP inhibitor)
CC(=O)Oc1ccccc1Cn1c(C)c(C(=O)NCc2cccc([N+](=O)[O-])c2)sc1=O	none (no result: CHOP UPR activ, XBP1 UPR activ, CHOP inhibitor)
COc1ccc(-c2cc(C(F)(F)F)nc(NC3CCCC3)n2)cc1OC	CHOP inhibitor 73.5
CC(C)(C)NC(=O)NC(=O)CSc1ncc(C(F)(F)F)cc1Cl	CHOP inhibitor 74
COc1cc(C(O)c2nc(/C=C/c3ccc(C(F)(F)F)cc3)cs2)ccc1F (centres undefined)	none (no result: CHOP UPR activ, XBP1 UPR activ, CHOP inhibitor)
COc1nc(N(C)S(=O)(=O)c2ccc(C)cc2)nc(C)c1Cl	CHOP inhibitor 83
COc1cc(CNCc2ccccn2)ccc1OCc1ccc(Cl)c(Cl)c1	none
COC(=O)c1ccc2c(=O)n(CCCCCC(=O)O)c(=S)[nH]c2c1	CHOP inhibitor 73.3
CCCNC(=O)C1(C)CCN1C(=O)c1ccc(C(C)(C)C)cc1 (centres undefined)	none (no result: CHOP UPR activ, XBP1 UPR activ, CHOP inhibitor)
O=C(Nc1ccc(Cl)cc1)c1csc([C@@H]2C[C@H](O)[C@@H](CO)O2)n1	none (no result: CHOP UPR activ, XBP1 UPR activ, CHOP inhibitor)
CCN1C(=O)CSC1=NC1C2CC3CC(C2)CC1C3 (centres undefined)	CHOP inhibitor 75.9
CCOC(=O)C(CCCOc1ccc(C)cc1)C(=O)OCC	CHOP inhibitor 95
O=C(Nc1ccc(C(F)(F)F)cc1)c1cnc(N2CCN(c3ccccn3)CC2)c2ccccc12	CHOP inhibitor 81
C/C(=C/c1ccccc1)C(=O)N1CCN(c2ccccc2F)CC1	none (no result: CHOP inhibitor)
O=[N+]([O-])c1cccnc1N1CCC(c2cc(-c3ccc(Cl)cc3Cl)n[nH]2)CC1	CHOP inhibitor 91.5
O=C1OCC/C1=C1/NCCNC1=O	none (no result: CHOP UPR activ, XBP1 UPR activ, CHOP inhibitor)
CCCCOc1ccc(CSCCN)cc1Cl	CHOP inhibitor 73.2
CC(Oc1ccccc1F)C(=O)NCCN1CCCCC1 (centres undefined)	CHOP inhibitor 73.7
CC(C)Oc1cc(F)ccc1-c1cc(C(=O)NCc2cccs2)[nH]n1	none (no result: CHOP UPR activ, XBP1 UPR activ, CHOP inhibitor)
COc1ccc(Cc2nc3ccccc3n2CC(=O)N/N=C/c2ccc(O)cc2)cc1OC	none
CCOC(=O)N1CCN(c2nc(-c3ccc(F)cc3)cs2)CC1	CHOP inhibitor 78
N#Cc1ccc(S(=O)(=O)N2CCCCC2c2cc(C(=O)NCc3ccccc3)no2)cc1 (centres undefined)	none (no result: CHOP UPR activ, XBP1 UPR activ, CHOP inhibitor)
CN(C(=O)c1cccc(C(F)(F)F)c1)C1CCCc2ccccc21 (centres undefined)	none (no result: CHOP inhibitor)
